Results reported in ChEMBL document CHEMBL1127568, “A new series of PDGF receptor tyrosine kinase inhibitors: 3-substituted quinoline derivatives” (J Med Chem, 1994).
pIC50: −log10 of the molar value.

How the values were obtained:
[1] = biological target: T1, Platelet-derived growth factor receptor (Homo sapiens, UniProt P09619+P16234); test: Inhibition of human PDGF receptor phosphorylation; 0.03-0.1; assay type: protein-complex assay
Outline: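 Receptor from quiescent NIH 3T3 cell lysates (24 h in 0.5% calf serum before lysis), stimulated with 10 ng/mL PDGF for 30 min at 4 °C, then immunoprecipitated with anti-PDGF receptor antibody on Protein A beads. Compound pre-incubated 10 min at 4 °C in 50 mM Tris, 10 mM MnCl2, pH 7.5. At least two dose-response assays per compound.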

[2] = biological target: Epidermal growth factor receptor (Homo sapiens, UniProt P00533); test: Concentration required to inhibit phosphorylation of isolated human epidermal growth factor tyrosine kinase receptor by 50%
[3] = biological target: T1, Platelet-derived growth factor receptor; test: Inhibition of human PDGF receptor phosphorylation; 0.001-0.005; assay type: protein-complex assay
Outline: (§1)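 PDGF receptor from NIH 3T3 cell lysates (cells made quiescent 24 h in 0.5% calf serum), stimulated with 10 ng/mL PDGF for 30 min at 4 °C and immunoprecipitated on Protein A beads. Each compound ran in at least two dose-response assays.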

[4] = biological target: T1, Platelet-derived growth factor receptor; test: Inhibition of human PDGF receptor phosphorylation; 1-2; assay type: protein-complex assay; outline: as §1
[5] = biological target: T1, Platelet-derived growth factor receptor; test: Inhibition of isolated human PDGF receptor phosphorylation; assay type: protein-complex assay
[6] = biological target: T1, Platelet-derived growth factor receptor; test: Inhibition of human PDGF receptor phosphorylation; 0.015-0.025; assay type: protein-complex assay; outline: as §1
[7] = biological target: T1, Platelet-derived growth factor receptor; test: Inhibition of human PDGF receptor phosphorylation; 2-4; assay type: protein-complex assay
[8] = biological target: T1, Platelet-derived growth factor receptor; test: Inhibition of human PDGF receptor phosphorylation; 20-30; assay type: protein-complex assay
[9] = biological target: T1, Platelet-derived growth factor receptor; test: Inhibition of human PDGF receptor phosphorylation; 0.05-0.07; assay type: protein-complex assay; outline: as §1
[10] = biological target: T1, Platelet-derived growth factor receptor; test: Inhibition of human PDGF receptor phosphorylation; 0.002-0.06; assay type: protein-complex assay; outline: as §1
[11] = biological target: T1, Platelet-derived growth factor receptor; test: Inhibition of human PDGF receptor phosphorylation; 2-10; assay type: protein-complex assay; outline: as §1
[12] = biological target: T1, Platelet-derived growth factor receptor; test: Inhibition of human PDGF receptor phosphorylation; 0.1-0.5; assay type: protein-complex assay; outline: as §1
[13] = biological target: T1, Platelet-derived growth factor receptor; test: Inhibition of human PDGF receptor phosphorylation; 0.01-0.02; assay type: protein-complex assay
[14] = biological target: cAMP-dependent protein kinase (PKA) (Homo sapiens, UniProt P22694+P17612+P22612); test: Test for the inhibition of protein kinase A; assay type: protein assay
[15] = biological target: T1, Platelet-derived growth factor receptor; test: Inhibition of human PDGF receptor phosphorylation; 0.2-0.6; assay type: protein-complex assay; outline: as §1
[16] = biological target: T1, Platelet-derived growth factor receptor; test: Inhibition of human PDGF receptor phosphorylation; 0.15-0.5; assay type: protein-complex assay; outline: as §1
[17] = biological target: T1, Platelet-derived growth factor receptor; test: Inhibition of human PDGF receptor phosphorylation; 0.1-0.4; assay type: protein-complex assay; outline: as §1
[18] = biological target: T1, Platelet-derived growth factor receptor; test: Inhibition of human PDGF receptor phosphorylation; 0.001-0.015; assay type: protein-complex assay
[19] = biological target: T1, Platelet-derived growth factor receptor; test: Inhibition of human PDGF receptor phosphorylation; 0.2-0.25; assay type: protein-complex assay; outline: as §1
[20] = biological target: T1, Platelet-derived growth factor receptor; test: Inhibition of human PDGF receptor phosphorylation; 0.09-0.2; assay type: protein-complex assay; outline: as §1
[21] = biological target: T1, Platelet-derived growth factor receptor; test: Inhibition of human PDGF receptor phosphorylation; 0.02-0.03; assay type: protein-complex assay; outline: as §1
[22] = biological target: T1, Platelet-derived growth factor receptor; test: Inhibition of human PDGF receptor phosphorylation; 0.7-5; assay type: protein-complex assay; outline: as §1
[23] = biological target: T1, Platelet-derived growth factor receptor; test: Inhibition of human PDGF receptor phosphorylation; 0.025-0.03; assay type: protein-complex assay; outline: as §1
[24] = biological target: T1, Platelet-derived growth factor receptor; test: Inhibition of human PDGF receptor phosphorylation; 0.007-0.03; assay type: protein-complex assay
[25] = biological target: T1, Platelet-derived growth factor receptor; test: Inhibition of human PDGF receptor phosphorylation; 0.02-0.08; assay type: protein-complex assay
[26] = biological target: T1, Platelet-derived growth factor receptor; test: Inhibition of human PDGF receptor phosphorylation; 0.1-0.2; assay type: protein-complex assay; outline: as §1
[27] = biological target: T1, Platelet-derived growth factor receptor; test: Inhibition of human PDGF receptor phosphorylation; 0.004-0.025; assay type: protein-complex assay; outline: as §1

Chain of Epidermal growth factor receptor (P00533 whole entry): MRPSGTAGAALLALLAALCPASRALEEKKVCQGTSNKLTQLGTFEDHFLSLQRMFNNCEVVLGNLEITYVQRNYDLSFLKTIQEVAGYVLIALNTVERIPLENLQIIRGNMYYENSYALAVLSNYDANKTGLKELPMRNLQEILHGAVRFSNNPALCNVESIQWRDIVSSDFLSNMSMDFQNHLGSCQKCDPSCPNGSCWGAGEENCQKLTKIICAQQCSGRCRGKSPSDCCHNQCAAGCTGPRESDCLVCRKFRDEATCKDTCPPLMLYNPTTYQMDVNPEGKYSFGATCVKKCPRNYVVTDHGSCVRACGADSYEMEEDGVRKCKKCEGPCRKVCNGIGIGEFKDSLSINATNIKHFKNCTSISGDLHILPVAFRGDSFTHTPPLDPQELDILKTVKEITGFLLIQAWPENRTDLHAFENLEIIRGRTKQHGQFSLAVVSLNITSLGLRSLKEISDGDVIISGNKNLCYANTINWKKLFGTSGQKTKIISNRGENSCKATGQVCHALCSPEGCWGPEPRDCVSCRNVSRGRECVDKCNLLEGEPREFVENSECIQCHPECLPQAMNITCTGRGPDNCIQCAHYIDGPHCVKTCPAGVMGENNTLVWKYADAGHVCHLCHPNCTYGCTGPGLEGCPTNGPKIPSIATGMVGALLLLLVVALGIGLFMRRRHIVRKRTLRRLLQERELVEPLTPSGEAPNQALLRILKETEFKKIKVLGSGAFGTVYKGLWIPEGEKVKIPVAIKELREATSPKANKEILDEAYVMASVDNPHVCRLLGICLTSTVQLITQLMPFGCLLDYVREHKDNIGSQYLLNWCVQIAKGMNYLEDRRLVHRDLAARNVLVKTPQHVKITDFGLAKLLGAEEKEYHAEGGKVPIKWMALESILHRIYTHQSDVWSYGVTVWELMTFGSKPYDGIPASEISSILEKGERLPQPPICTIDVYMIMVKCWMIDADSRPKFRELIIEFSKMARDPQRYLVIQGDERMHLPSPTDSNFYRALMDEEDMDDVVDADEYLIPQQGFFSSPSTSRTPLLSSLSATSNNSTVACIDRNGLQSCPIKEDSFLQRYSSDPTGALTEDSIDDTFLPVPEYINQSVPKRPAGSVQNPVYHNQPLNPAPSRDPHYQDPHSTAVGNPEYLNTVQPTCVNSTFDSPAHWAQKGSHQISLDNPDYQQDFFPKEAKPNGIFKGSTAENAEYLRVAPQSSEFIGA

SMILES: COc1ccc(/C=C/c2cnc3cc(OC)c(OC)cc3c2)cc1
- pIC50 [1]: 7.00
- pIC50 [2]: < 4.70

SMILES: COc1cc2cc(/C=C/c3ccccc3)cnc2cc1OC
- pIC50 [2]: < 4.70
- pIC50 [3]: 8.30

SMILES: COc1cccc(-c2cnc3cc(OC)c(OC)cc3c2)c1
- pIC50 [4]: 5.70
- pIC50 [2]: < 4.70

SMILES: Fc1cccc2ncc(-c3ccsc3)cc12
- pIC50 [5]: 7.70

SMILES: COc1cc2cc(-c3ccc(N(C)C)cc3)cnc2cc1OC
- pIC50 [5]: 5.00
- pIC50 [2]: < 4.70

SMILES: COc1cc2cc(-c3cccc(F)c3)cnc2cc1OC
- pIC50 [2]: < 4.70
- pIC50 [6]: 7.60

SMILES: COc1cc2cc(-c3sccc3Cl)cnc2cc1OC
- pIC50 [5]: 6.00
- pIC50 [2]: < 4.70

SMILES: COc1cc2cc(-c3ccccc3OC)cnc2cc1OC
- pIC50 [5]: 5.70
- pIC50 [2]: < 4.70

SMILES: Fc1cc2cc(-c3ccsc3)cnc2cc1F
- pIC50 [7]: 5.40

SMILES: COc1cc2cccnc2cc1OC
- pIC50 [8]: 4.52
- pIC50 [2]: < 4.70

SMILES: COc1ccc2ncc(-c3ccsc3)cc2c1
- pIC50 [9]: 7.15
- pIC50 [2]: < 4.70

SMILES: COc1ccc2cc(-c3cccnc3)cnc2c1OC
- pIC50 [5]: < 4.30
- pIC50 [2]: < 4.60

SMILES: COc1cc2cc(-c3ccc(OCc4ccccc4)cc3)cnc2cc1OC
- pIC50 [5]: < 4.52
- pIC50 [2]: < 4.70

SMILES: COc1ccc2cc(-c3ccsc3)cnc2c1
- pIC50 [10]: 7.22
- pIC50 [2]: < 4.70

SMILES: COc1ccc(-c2cnc3cc(OC)c(OC)cc3c2)cc1OC
- pIC50 [2]: < 4.70
- pIC50 [11]: 5.00

SMILES: COc1cc2cc(C3CCCC3)cnc2cc1OC
- pIC50 [12]: 6.30
- pIC50 [2]: < 4.70

SMILES: COc1cc2cc(-c3ccsc3)cnc2cc1OC
- pIC50 [13]: 7.70
- IC50 [14]: > 200000 nM
- pIC50 [2]: < 4.70

SMILES: c1cc(-c2cnc3cc4c(cc3c2)OCO4)cs1
- pIC50 [15]: 6.22
- pIC50 [2]: < 4.70

SMILES: COc1cc2cc(-c3ccc(OC)c([N+](=O)[O-])c3)cnc2cc1OC
- pIC50 [16]: 6.30
- pIC50 [2]: < 4.70

SMILES: COc1ccc(-c2cnc3cc(OC)c(OC)cc3c2)cc1C
- pIC50 [17]: 6.40
- pIC50 [2]: < 4.70

SMILES: COc1ccc(-c2cnc3cc(OC)c(OC)cc3c2)cc1
- IC50 [14]: > 200000 nM
- pIC50 [2]: < 4.70
- pIC50 [18]: 7.82

SMILES: c1ccc2ncc(-c3ccsc3)cc2c1
- pIC50 [19]: 6.60
- pIC50 [2]: < 4.70

SMILES: COc1cc2cc(-c3ccc(F)c(F)c3)cnc2cc1OC
- pIC50 [20]: 6.70
- pIC50 [2]: < 4.70

SMILES: COc1cc2cc(-c3ccc(O)cc3)cnc2cc1OC
- pIC50 [21]: 7.52
- pIC50 [2]: < 4.70

SMILES: COc1cc2cc(-c3ccc(C(=O)O)cc3)cnc2cc1OC
- pIC50 [22]: 5.30

SMILES: Cc1ccc(C)c2ncc(-c3ccsc3)cc12
- pIC50 [5]: < 4.30
- pIC50 [2]: < 4.70

SMILES: COc1cc(OC)c2cc(-c3ccsc3)cnc2c1
- pIC50 [23]: 7.52
- IC50 [14]: > 200000 nM
- pIC50 [2]: < 4.70

SMILES: COc1cc2cc(-c3ccc4ccccc4c3)cnc2cc1OC
- pIC50 [5]: ≤ 4.70
- pIC50 [2]: < 4.70

SMILES: COc1cc2cc(-c3ccc(Cl)s3)cnc2cc1OC
- pIC50 [24]: 7.52
- pIC50 [2]: < 4.70

SMILES: COc1cc2cc(NCc3ccccc3)cnc2cc1OC
- pIC50 [25]: 7.10
- pIC50 [2]: < 4.70

SMILES: CCOC(=O)c1ccc(-c2cnc3cc(OC)c(OC)cc3c2)cc1
- pIC50 [26]: 6.70

SMILES: Fc1ccc2cc(-c3ccsc3)cnc2c1
- pIC50 [27]: 7.60
- pIC50 [2]: < 4.70
